According to paper PMC11621838 (Proceedings of the National Academy of Sciences of the …, 2024):

How the values were obtained:
TAS2R5 [1] = biological target: T1, TAS2R5 (Homo sapiens, UniProt Q9NYW4); type: cell-based
T1 sequence (Q9NYW4 1-299): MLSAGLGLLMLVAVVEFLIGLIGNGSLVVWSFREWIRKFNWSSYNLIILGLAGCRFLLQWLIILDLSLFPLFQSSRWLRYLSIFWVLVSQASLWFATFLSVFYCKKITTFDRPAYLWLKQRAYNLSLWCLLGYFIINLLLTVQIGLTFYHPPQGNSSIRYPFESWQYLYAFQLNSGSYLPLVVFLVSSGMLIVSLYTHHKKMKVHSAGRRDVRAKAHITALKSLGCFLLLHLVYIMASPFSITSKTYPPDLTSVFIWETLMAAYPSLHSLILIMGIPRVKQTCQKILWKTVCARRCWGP

TAS2R5 [2] = biological target: T1, TAS2R5; experiment: FLOWER microtoroid optical resonator receptor-ligand affinity measurement; type: binding
Procedure, shortened: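 Microtoroid coated with DOPC vesicles (0.5 mg/mL, 1.5 h, 3–4 °C). HEK-293-expressed TAS2R5 was extracted with CellLyticM (1:3) and spun 12,500 rcf, 60 min, 4 °C. The supernatant, diluted 1:6 in DPBS pH 7.4, was incubated with the toroid for 1.5 h. Graded agonist concentrations were perfused with 5-min buffer rinses. Peak wavelength shift per concentration was fit to a Hill binding equation (Bmax, nonspecific, background terms) for KD.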

EC50 (TAS2R5 [1]; EC50, D9 cells, Fluo-4, [Ca2+]i, mean ± SE of 7 to 10 experiments): 23.1 ± 3.99 µM
EC50, fold lower than that of T5-14 (TAS2R5 [1]; [Ca2+]i in D9 cells): 3 fold
potency class of the agonist (TAS2R5 [1]; cellular assays): moderate-potency
S.T. (log-transformed signal transduction coefficient) (TAS2R5 [1]; log(EMax/EC50), EC50 in Molar): 6.5
Kd (TAS2R5 [2]): 13 ± 3.5 µM
Structure (SMILES): c1cnc2c(c1)ccc1cccnc12 [T5-1, 1,10-phenanthroline]
